This note sets out measurements from PubChem BioAssay.

The source made the active and inactive calls.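 How the source made its calls, unless noted: active means viability at or below 10% of carrier control in both of two separate runs; inconclusive means viability at or below 10% in only one of the two runs; inactive means the rest.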

As a reminder, the viability is a read-out of living cells in per cent, often relative to untreated cells. Broadly, the inhibition is the change of the read-out against control, counted positive when it falls.

Assay [1] in a line: Her2 expression decrease, cell viability multiplex – SKBR3 breast tumor cells, AlphaScreen, ATP viability, primary screen (AID 461;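 active means Her2 level under about 52% in both replicate screens, with viability over 70% of control, limit read from the data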;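 on Her2 level: lower value means less Her2 protein in the cells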;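 on viability: percent of carrier control wells set as 100% viability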). As to conditions: SKBR3 Her2 protein level, 18-24 h, measured here: SKBR3 viability, ATP luminescence, at 10 µM. (In Alpha technology, singlet oxygen from a donor bead excites a nearby acceptor bead.)
In assay [2] the target is Receptor tyrosine-protein kinase erbB-2 (Homo sapiens) (UniProt P04626). The description is as above. As to conditions: 18-24 h, at 10 µM, stronger effect = lower value.
Chain of Receptor tyrosine-protein kinase erbB-2 (Homo sapiens) (P04626 whole entry, looked up): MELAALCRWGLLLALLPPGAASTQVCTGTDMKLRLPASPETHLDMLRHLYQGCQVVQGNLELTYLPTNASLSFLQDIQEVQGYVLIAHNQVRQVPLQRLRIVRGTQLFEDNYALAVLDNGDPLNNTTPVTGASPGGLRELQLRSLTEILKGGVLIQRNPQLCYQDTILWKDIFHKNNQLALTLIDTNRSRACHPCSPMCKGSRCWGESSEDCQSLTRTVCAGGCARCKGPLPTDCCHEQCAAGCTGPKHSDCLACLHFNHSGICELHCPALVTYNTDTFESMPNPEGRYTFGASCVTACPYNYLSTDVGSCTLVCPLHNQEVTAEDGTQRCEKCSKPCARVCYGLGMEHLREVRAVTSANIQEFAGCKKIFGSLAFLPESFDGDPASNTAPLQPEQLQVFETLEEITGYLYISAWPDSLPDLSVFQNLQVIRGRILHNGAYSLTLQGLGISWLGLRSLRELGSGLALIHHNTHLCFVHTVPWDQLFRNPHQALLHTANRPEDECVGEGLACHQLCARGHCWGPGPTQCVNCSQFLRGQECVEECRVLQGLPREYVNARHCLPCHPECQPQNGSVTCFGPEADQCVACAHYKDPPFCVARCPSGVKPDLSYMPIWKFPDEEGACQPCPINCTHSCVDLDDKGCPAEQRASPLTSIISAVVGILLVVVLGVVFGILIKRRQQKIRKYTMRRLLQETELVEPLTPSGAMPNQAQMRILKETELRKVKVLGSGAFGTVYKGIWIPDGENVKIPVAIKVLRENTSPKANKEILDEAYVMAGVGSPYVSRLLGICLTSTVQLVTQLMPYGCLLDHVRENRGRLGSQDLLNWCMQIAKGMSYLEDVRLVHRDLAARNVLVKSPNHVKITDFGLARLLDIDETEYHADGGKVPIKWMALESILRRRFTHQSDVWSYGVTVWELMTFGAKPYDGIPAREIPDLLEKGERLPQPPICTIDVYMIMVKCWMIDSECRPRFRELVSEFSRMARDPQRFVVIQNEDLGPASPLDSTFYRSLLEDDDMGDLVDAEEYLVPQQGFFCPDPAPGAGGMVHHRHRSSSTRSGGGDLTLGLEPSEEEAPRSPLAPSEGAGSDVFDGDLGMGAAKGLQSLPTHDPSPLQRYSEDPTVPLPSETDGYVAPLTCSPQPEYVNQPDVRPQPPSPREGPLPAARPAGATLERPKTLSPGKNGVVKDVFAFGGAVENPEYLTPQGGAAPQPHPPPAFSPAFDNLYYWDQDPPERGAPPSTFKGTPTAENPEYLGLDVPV
Assay [3] in a line: reduced viability of SK-BR-3 breast cancer cells – cell-based, 24 h, human, pilot screen (AID 572).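 Further: compound exposure lasted between 18 and 24 h rather than exactly 24 h; 100% = carrier-treated control wells.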 As to conditions: SK-BR-3 viability, CellTiter-Glo luminescence, at 10 µM, stronger effect = lower value. For orientation: ATP-based viability assays read luminescence as a measure of living cells.
A short description of assay [4]: HUVEC growth inhibition – cell-based, human, primary screen (AID 575;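 active means viability at or below 30% in both replicate assays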;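 further: 100% = median of untreated cell wells with 0.1% DMSO on each plate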). As to conditions: HUVEC proliferation, CellTiter-Glo luminescence, 72 h; at 10 µM; stronger effect = lower value. In short, it runs like this: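 Assay system: Primary human umbilical vein endothelial cells | Quantity: 1250 cells per well | Medium: Supplemented EBM, 2% fetal bovine serum | Detection: CellTiter-Glo luminescence measuring cellular ATP | Read-out: % viability vs DMSO wells | Plate: Collagen-coated 384-well format | Times: 72 h exposure, 37 °C, 5% CO2, 30 min RT equilibration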

A short description of assay [5]: H69AR cell proliferation blockers – human, duplicate replicates, primary screen (AID 580;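 active means viability at or under a set limit in both replicates, limit being median viability minus 3 SD, cut at about 48% in these data, passing the limit was not always enough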;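 further: 100% = mean luminescence of untreated wells and 0% = no signal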). The note with it: H69AR lung tumor cells viability, ATP luminescence, 72 h; at 10 µM; stronger effect = lower value.
A short description of assay [6]: MRP1 drug-resistance reversers in H69AR cells – cell-based, doxorubicin co-treatment, pilot screen (AID 601;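 active means viability loss from added drug above about 55%, and viability with drug at most 40%, in both replicates, limit read from the data, passing the limit was not always enough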). The note with it: CellTiter-Glo, 72 h, at 10 µM; for differential viability (reversal): stronger effect = higher value.
Assay [7] can be described thus: yeast transport mutant growth inhibition pilot in 384-well plates, post-Golgi transport modulator project (AID 636; in the data active means inhibition above about 31%). As to conditions: absorbance 615 nm, about 18 h, stronger effect = higher value.
Assay [8] in a line: growth suppression of yeast trafficking mutant, preliminary HTS, modulators of trafficking downstream of Golgi apparatus project, 1536-format plate, OD 615 nm (AID 637; in the data active means inhibition above about 30%). The note with it: yeast transport mutant growth, absorbance 615 nm, 18 h; stronger effect = higher value.
Where [9] appears, read: H69AR cells + 2 uM doxorubicin, measured here: viability with 2 uM doxorubicin, stronger effect = lower value.
[10] abbreviates: H69AR cells, compound alone cytotoxicity.

For `CCN(CC)CC(C)CNC(=O)CC(C(=O)N1CCc2ccccc21)n1ccnc1` (stereo not given), the viability in assay [1] was 88.5%; in assay [3] it was 88.5% (inactive); in assay [4] it was 104% (inactive); in assay [5] it was 95.9% (inactive); in assay [6] (setting [9]) it was 104%; in assay [6] (setting [10]), 95.9%. Also, in assay [2], the Her2 level is 106% (inactive). Further, in assay [6] (H69AR cells + 2 uM doxorubicin), the differential viability (reversal) is -7.88% (inactive). In addition, the inhibition in assay [7] was 0.52% (inactive); in assay [8] it was -9.34% (inactive).
In the case of `Cc1cc(NCCN(C)C)n2nc(-c3cccs3)cc2n1`, the viability is 90% in assay [1]; 90% (inactive) in assay [3]; 102% (inactive) in assay [4]; 92.6% (inactive) in assay [5]; 82.1% in assay [6] (setting [9]); 92.6% in assay [6] (setting [10]). Also, in assay [2], the Her2 level is 107% (inactive). Moreover, the differential viability (reversal) in assay [6] (H69AR cells + 2 uM doxorubicin) was 10.5% (inactive). The inhibition was -4.8% (inactive) in assay [7] and -2.62% (inactive) in assay [8].
As to `CCOC(=O)c1c(C)c(C(=O)NCCN2CCOCC2)c(C)n1C`, the viability in assay [1] is 89.5%; in assay [3], 89.5% (inactive); in assay [4] it was 107% (inactive); in assay [5], 86.7% (inactive); in assay [6] (setting [9]) it was 90.5%; in assay [6] (setting [10]), 86.7%. The Her2 level in assay [2] is 91% (inactive). Also, in assay [6] (H69AR cells + 2 uM doxorubicin), the differential viability (reversal) is -3.83% (inactive). In addition, the inhibition was -10.7% (inactive) in assay [7] and 1.11% (inactive) in assay [8].
On to `CCn1c(C)cc(=S)c2ccccc21`, for which the viability in assay [1] is 114%; in assay [3], 114% (inactive); in assay [4], 98.6% (inactive); in assay [5], 91.2% (inactive); in assay [6] (setting [9]) it was 87.3%; in assay [6] (setting [10]), 91.2%. Further, the Her2 level in assay [2] is 99.5% (inactive). Moreover, the differential viability (reversal) in assay [6] (H69AR cells + 2 uM doxorubicin) was 3.92% (inactive). In addition, the inhibition in assay [7] is 1.22% (inactive); in assay [8], -3.65% (inactive).
Take `CCc1ccccc1NC(=O)CSc1ncn[nH]1`: the viability was 101% in assay [1]; 101% (inactive) in assay [3]; 97.9% (inactive) in assay [4]; 103% (inactive) in assay [5]; 94% in assay [6] (setting [9]); 103% in assay [6] (setting [10]). Also, the Her2 level in assay [2] is 124% (inactive). Besides, the differential viability (reversal) in assay [6] (H69AR cells + 2 uM doxorubicin) was 8.47% (inactive). For the same compound, the figures for the inhibition in assay [7] and in assay [8] were -1.82% (inactive) and -6.33% (inactive), respectively.
Consider `CCOC(=O)C1CCN(c2c(N3CCCCCC3)c(=O)c2=O)CC1`, for which the viability was 97% in assay [1]; 97% (inactive) in assay [3]; 87.9% (inactive) in assay [4]; 98% (inactive) in assay [5]; 97.1% in assay [6] (setting [9]); 98% in assay [6] (setting [10]). Also, the Her2 level in assay [2] was 100% (inactive). In assay [6] (H69AR cells + 2 uM doxorubicin), the differential viability (reversal) was 0.92% (inactive). Further, the inhibition in assay [7] was -1.67% (inactive); in assay [8], -0.33% (inactive).
For the compound `CCCCNC(=O)CN(C1CCCCC1)S(C)(=O)=O`, the viability was 104% in assay [1]; 104% (inactive) in assay [3]; 101% (inactive) in assay [4]; 103% (inactive) in assay [5]; 92.4% in assay [6] (setting [9]); 103% in assay [6] (setting [10]). Besides, in assay [2], the Her2 level is 107% (inactive). Moreover, in assay [6] (H69AR cells + 2 uM doxorubicin), the differential viability (reversal) was 11% (inactive). The inhibition in assay [7] is -4.47% (inactive); in assay [8], -0.16% (inactive).
For `CCSC1(SCC)N=C(N)C2(C#N)C(c3ccccc3)NC(C)=C(C)C12C#N` (stereo not given), the viability in assay [1] was 95%; in assay [3] it was 95% (inactive); in assay [4], 81.4% (inactive); in assay [5] it was 93.3% (inactive); in assay [6] (setting [9]), 74.1%; in assay [6] (setting [10]), 93.3%. The Her2 level in assay [2] is 85.5% (inactive). In assay [6] (H69AR cells + 2 uM doxorubicin), the differential viability (reversal) is 19.2% (inactive). Moreover, the inhibition in assay [7] was -5.07% (inactive); in assay [8], -2.79% (inactive).
For the compound `Cn1c(=O)c2c(ncn2CC(=O)OCC(=O)NC2CCCc3ccccc32)n(C)c1=O` (stereo not given), the viability in assay [1] is 98%; in assay [3], 98% (inactive); in assay [4], 110% (inactive); in assay [5], 97.7% (inactive); in assay [6] (setting [9]), 92.4%; in assay [6] (setting [10]), 97.7%. Moreover, the Her2 level in assay [2] is 94% (inactive). Besides, the differential viability (reversal) in assay [6] (H69AR cells + 2 uM doxorubicin) is 5.3% (inactive). The inhibition was -0.68% (inactive) in assay [7] and 1.59% (inactive) in assay [8].
For the compound `CC(=O)Nc1c(C(=O)C2CC2)oc2ccccc12`, the viability is 102% in assay [1]; 102% (inactive) in assay [3]; 96.9% (inactive) in assay [4]; 90.2% (inactive) in assay [5]; 82.5% in assay [6] (setting [9]); 90.2% in assay [6] (setting [10]). The Her2 level in assay [2] was 124% (inactive). Moreover, in assay [6] (H69AR cells + 2 uM doxorubicin), the differential viability (reversal) was 7.75% (inactive). Besides, the inhibition was -5.33% (inactive) in assay [7] and -5.4% (inactive) in assay [8].
With `CC(C)Cn1c(=O)c(C(=O)Nc2ccccc2S(N)(=O)=O)c(O)c2ccccc21`, the viability in assay [1] was 118%; in assay [3], 118% (inactive); in assay [4], 62.9% (inactive); in assay [5] it was 16.1% (active); in assay [6] (setting [9]) it was 27.5%; in assay [6] (setting [10]), 16.1%. Moreover, the Her2 level in assay [2] was 91.5% (inactive). In addition, in assay [6] (H69AR cells + 2 uM doxorubicin), the differential viability (reversal) was -11.4% (inactive). The inhibition in assay [7] is 10.3% (inactive); in assay [8], 8.67% (inactive).
In the case of `O=C(Nc1ccc2oc(-c3ccncc3)nc2c1)c1cccs1`, the viability in assay [1] is 96%; in assay [3] it was 96% (inactive); in assay [4] it was 88.9% (inactive); in assay [5] it was 79.6% (inactive); in assay [6] (setting [9]), 78.9%; in assay [6] (setting [10]), 79.6%. Also, in assay [2], the Her2 level was 112% (inactive). The differential viability (reversal) in assay [6] (H69AR cells + 2 uM doxorubicin) was 0.7% (inactive). Moreover, the inhibition in assay [7] is -2.76% (inactive); in assay [8] it was 2.3% (inactive).
For `CC1CCCC(C)N1C(=O)COC(=O)c1ccc[nH]c1=O` (stereo not given), the viability was 102% in assay [1]; 102% (inactive) in assay [3]; 95.9% (inactive) in assay [4]; 97.7% (inactive) in assay [5]; 103% in assay [6] (setting [9]); 97.7% in assay [6] (setting [10]). For the same compound, the Her2 level in assay [2] was 86% (inactive). In addition, in assay [6] (H69AR cells + 2 uM doxorubicin), the differential viability (reversal) is -5.21% (inactive). Moreover, the inhibition in assay [7] is -4.49% (inactive); in assay [8], 1.67% (inactive).
As to `O=C1CCCN1CCCNc1ncnc2c1[nH]c1ccc(Cl)cc12`, the viability in assay [1] was 89%; in assay [3], 89% (inactive); in assay [4], 85.3% (inactive); in assay [5], 80.9% (inactive); in assay [6] (setting [9]), 77.8%; in assay [6] (setting [10]) it was 80.9%. Moreover, the Her2 level in assay [2] is 81% (inactive). In addition, in assay [6] (H69AR cells + 2 uM doxorubicin), the differential viability (reversal) was 3.12% (inactive). The inhibition was -7.6% (inactive) in assay [7] and -0.48% (inactive) in assay [8].
Consider `Cc1ccc(S(=O)(=O)NCCC(=O)OCn2nnc3ccccc3c2=O)cc1`, for which the viability in assay [1] was 95.5%; in assay [3], 95.5% (inactive); in assay [4], 83.8% (inactive); in assay [5], 95.1% (inactive); in assay [6] (setting [9]) it was 108%; in assay [6] (setting [10]), 95.1%. The Her2 level in assay [2] was 82.5% (inactive). Also, the differential viability (reversal) in assay [6] (H69AR cells + 2 uM doxorubicin) was -13.1% (inactive). Moreover, the inhibition in assay [7] was -2.37% (inactive); in assay [8], 1.27% (inactive).
Take `COc1ccc(OC)c(C(=O)c2coc3ccc(O)c(CN4CCOCC4)c23)c1`: the viability in assay [1] is 95.5%; in assay [3], 95.5% (inactive); in assay [4], 97.8% (inactive); in assay [5] it was 90.1% (inactive); in assay [6] (setting [9]), 94.1%; in assay [6] (setting [10]), 90.1%. For the same compound, in assay [2], the Her2 level was 78% (inactive). For the same compound, the differential viability (reversal) in assay [6] (H69AR cells + 2 uM doxorubicin) is -4.02% (inactive). For the same compound, the inhibition in assay [7] was -5.07% (inactive); in assay [8], -8.73% (inactive).
